Measurements: ChEMBL document CHEMBL1135690, “Benzodiazepine receptor ligands. 7. Synthesis and pharmacological evaluation of new 3-esters of the 8-chloropyrazolo[5,1-c][1,2,4]benzotriazine 5-oxide. 3-(2-Thienylmethoxycarbonyl) derivative: an anxioselective agent in rodents” (J Med Chem, 2002)
pKi: −log10 of the molar value.

Assays:
[1] = Displacement of [3H]-Ro-15-1788 from rat GABA-A receptor alpha-2-beta-2-gamma-2 subunits expressed in HEK293 cells; assay type: cell-based
Outline: (§1)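 Recombinant rat GABA-A subtypes are stably expressed in HEK293 cells grown in MEM/EBSS with 10% FCS at 37 °C. Membranes are made in 10 mM potassium phosphate pH 7.4 and resuspended with 100 mM KCl. Incubation uses 1–2 nM [3H]Ro15-1788 with compound at 10^-9–10^-5 M (≥6 concentrations), 1 h at 4 °C. […] Ki comes from Cheng–Prusoff, n=5, in triplicate.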

[2] = Displacement of [3H]Ro-151788 from rat GABA-A receptor alpha-5-beta-3-gamma-2 subunits expressed in HEK293 cells; assay type: cell-based; outline: as §1
[3] = biological target: T1, GABA-A receptor; alpha-1/beta-2/gamma-2 (Rattus norvegicus, UniProt P18508+P62813+P63138); assay: (§2) Displacement of [3H]Ro-151788 from rat GABA-A receptor alpha-1-beta-2-gamma-2 subunits expressed in HEK293 cells; assay type: cell-based
[4] = biological target: GABA A receptor alpha-3/beta-2/gamma-2 (Rattus norvegicus, UniProt P18508+P20236+P63138); assay: Displacement of [3H]Ro-151788 from rat GABA-A receptor alpha-3-beta-2-gamma-2 subunits expressed in HEK293 cells; assay type: cell-based
Mus musculus [5] = assay: Anxiolytic activity in mice using light-dark box and no. of transfers between compartments were reported at 30 mg/kg intraperitoneal dose; assay type: functional
Mus musculus [6] = assay: Percent anticonvulsant activity against pentylenetetrazole (PTZ)-induced attacks at 100 mg/kg intraperitoneal dose.; assay type: functional
Mus musculus [7] = assay: Motor coordination of mouse as number of falls in 30 sec was reported after 100 mg/kg intraperitoneal dose using rotarod test; assay type: functional
Outline: (§3)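 Male CD-1 mice are dosed po in 1% CMC (flumazenil ip). Falls from a rota rod turning at 24 rpm are counted over 30 s, 25 min after drug administration, and compared with vehicle-treated mice. Means ± SEM.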

Mus musculus [8] = assay: Percent anticonvulsant activity against pentylenetetrazole (PTZ)-induced attacks at 30 mg/kg intraperitoneal dose.; assay type: functional
Mus musculus [9] = assay: Anxiolytic activity in mice using light-dark box and % time spent in light was reported at 30 mg/kg intraperitoneal dose; assay type: functional
Mus musculus [10] = assay: Anxiolytic activity in mice using light-dark box and no. of transfers between compartments were reported at 100 mg/kg intraperitoneal dose; assay type: functional
Mus musculus [11] = assay: Motor coordination of mouse as number of falls in 30 sec was reported after 30 mg/kg intraperitoneal dose using rotarod test; assay type: functional; outline: as §3
Mus musculus [12] = assay: Anxiolytic activity in mice using light-dark box and % time spent in light was reported at 100 mg/kg intraperitoneal dose; assay type: functional
Mus musculus [13] = assay: Anxiolytic activity in mice using light-dark box and no. of transfers between compartments were reported at 100 mg/kg peroral dose; assay type: functional; conditions: route oral
Outline: (§4)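 Male CD-1 mice (22–24 g) given drug po in 1% carboxymethylcellulose (10 mL/kg). Each mouse placed in the centre of the lighted area facing away from the dark compartment and allowed to explore for 5 min; time spent in the illuminated side and number of transfers between compartments recorded. Tests run between 10:00 and 15:00.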

[14] = biological target: T1, GABA-A receptor; alpha-1/beta-2/gamma-2; assay: as §2; assay type: cell-based; remark: listed apart in the source
Outline: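 Membranes from HEK293 cells stably expressing recombinant rat GABA-A subtypes, homogenized in 10 mM potassium phosphate pH 7.4 and resuspended with 100 mM KCl. Incubation with 1–2 nM [3H]Ro15-1788 and test compound (10^-9–10^-5 M, at least six concentrations; DMSO ≤1%) for 1 h at 4 °C to equilibrium.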

Mus musculus [15] = assay: Percent anticonvulsant activity against pentylenetetrazole (PTZ)-induced attacks at 3 mg/kg peroral dose; assay type: functional; conditions: route oral
Outline: (§5)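 Male CD-1 mice dosed po in 1% carboxymethylcellulose, 30 min before PTZ (90 mg/kg sc, in 0.9% saline). Occurrence of clonic generalized convulsions noted over 30 min; χ² analysis vs control mice.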

Mus musculus [16] = assay: Motor coordination of mouse as number of falls in 30 sec was reported after 1 mg/kg peroral dose using rotarod test; assay type: functional; conditions: route oral; outline: as §3
Mus musculus [17] = assay: Anxiolytic activity in mice using light-dark box and no. of transfers between compartments were reported at 3 mg/kg peroral dose; assay type: functional; conditions: route oral; outline: as §4
Mus musculus [18] = assay: Percent anticonvulsant activity against pentylenetetrazole (PTZ)-induced attacks at 100 mg/kg peroral dose; assay type: functional; conditions: route oral; outline: as §5
[19] = Anticonvulsant activity electroshock induced convulsions and % lethality obtained at dose of 30 mg/kg; assay type: organism-based; set-up: dose 30 mg/kg; conditions: mouse, in vivo, read-out: Lethality
Outline: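 Male CD-1 mice (22–24 g), groups of 10–16, dosed po in 1% carboxymethylcellulose at 10 mL/kg. Electroshock (40 mA, 0.2 s, 50 Hz) applied to the corneas 30 min after dosing. End point is tonic hind limb extension; % protection and % lethality are recorded against vehicle-treated mice (χ2 analysis).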

Mus musculus [20] = assay: Anxiolytic activity in mice using light-dark box and % time spent in light was reported at 3 mg/kg peroral dose; assay type: functional; conditions: route oral; outline: as §4
Mus musculus [21] = assay: Anxiolytic activity in mice using light-dark box and no. of transfers between compartments were reported at 10 mg/kg peroral dose; assay type: functional; conditions: route oral; outline: as §4
Mus musculus [22] = assay: Anxiolytic activity in mice using light-dark box and % time spent in light was reported at 1 mg/kg peroral dose; assay type: functional; conditions: route oral
Outline: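 Light-dark box in male CD-1 mice. Ligands are given po in 1% CMC, flumazenil ip. Each mouse is placed in the centre of the lit area facing away from the dark one and explores for 5 min. Time in the illuminated side and number of transfers between compartments are recorded. Means ± SEM.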

Mus musculus [23] = assay: Motor coordination of mouse as number of falls in 30 sec was reported after 10 mg/kg peroral dose using rotarod test; assay type: functional; conditions: route oral; outline: as §3
[24] = biological target: GABA-A receptor; anion channel; set-up: species or system Bos taurus
Mus musculus [25] = assay: Motor coordination of mouse as number of falls in 30 sec was reported after 100 mg/kg peroral dose using rotarod test; assay type: functional; conditions: route oral
Outline: (§6)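 Male CD-1 mice dosed po (suspension in 1% carboxymethylcellulose, 10 mL/kg). Rota rod turning at 24 rpm; falls from the rod counted over 30 s, 25 min after drug administration.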

Mus musculus [26] = assay: Anxiolytic activity in mice using light-dark box and % time spent in light was reported at 100 mg/kg peroral dose; assay type: functional; conditions: route oral; outline: as §4
Mus musculus [27] = assay: Anxiolytic activity in mice using light-dark box and no. of transfers between compartments were reported at 30 mg/kg peroral dose; assay type: functional; conditions: route oral; outline: as §4
Mus musculus [28] = assay: Motor coordination of mouse as number of falls in 30 sec was reported after 30 mg/kg peroral dose using rotarod test; assay type: functional; conditions: route oral; outline: as §6
Mus musculus [29] = assay: Motor coordination of mouse as number of falls in 30 sec was reported after 3 mg/kg peroral dose using rotarod test; assay type: functional; conditions: route oral; outline: as §6
Mus musculus [30] = assay: Anticonvulsant activity electroshock induced convulsions in hind limb of mice at a dose of 30 mg/kg; assay type: functional, Hindlimb
Outline: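 Male CD-1 mice (22–24 g); oral dosing as suspension in 1% carboxymethylcellulose (10 mL/kg), 30 min before corneal electroshock (40 mA, 0.2 s, 50 Hz). Groups of 10–16 mice; end point tonic hind limb extension; lethality also recorded; χ² analysis vs CMC-treated mice.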

Mus musculus [31] = assay: Anxiolytic activity in mice using light-dark box and % time spent in light was reported at 30 mg/kg peroral dose; assay type: functional; conditions: route oral; outline: as §4
Mus musculus [32] = assay: Percent anticonvulsant activity against pentylenetetrazole (PTZ)-induced attacks at 1 mg/kg peroral dose; assay type: functional; conditions: route oral
Outline: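 Male CD-1 mice are dosed po in 1% CMC (flumazenil ip). PTZ (90 mg/kg sc, in 0.9% saline) is injected 30 min later. Clonic generalized convulsions are scored over 30 min, with % protection compared with controls by χ2 analysis.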

Mus musculus [33] = assay: Anxiolytic activity in mice using light-dark box and no. of transfers between compartments were reported at 1 mg/kg peroral dose; assay type: functional; conditions: route oral; outline: as §4
Mus musculus [34] = assay: Anxiolytic activity in mice using light-dark box and % time spent in light was reported at 10 mg/kg peroral dose; assay type: functional; conditions: route oral; outline: as §4
Mus musculus [35] = assay: Percent anticonvulsant activity against pentylenetetrazole (PTZ)-induced attacks at 30 mg/kg peroral dose; assay type: functional; conditions: route oral; outline: as §5
Mus musculus [36] = assay: Percent anticonvulsant activity against pentylenetetrazole (PTZ)-induced attacks at 10 mg/kg peroral dose; assay type: functional; conditions: route oral; outline: as §5

Chain of GABA A receptor alpha-3/beta-2/gamma-2 (P18508 whole entry): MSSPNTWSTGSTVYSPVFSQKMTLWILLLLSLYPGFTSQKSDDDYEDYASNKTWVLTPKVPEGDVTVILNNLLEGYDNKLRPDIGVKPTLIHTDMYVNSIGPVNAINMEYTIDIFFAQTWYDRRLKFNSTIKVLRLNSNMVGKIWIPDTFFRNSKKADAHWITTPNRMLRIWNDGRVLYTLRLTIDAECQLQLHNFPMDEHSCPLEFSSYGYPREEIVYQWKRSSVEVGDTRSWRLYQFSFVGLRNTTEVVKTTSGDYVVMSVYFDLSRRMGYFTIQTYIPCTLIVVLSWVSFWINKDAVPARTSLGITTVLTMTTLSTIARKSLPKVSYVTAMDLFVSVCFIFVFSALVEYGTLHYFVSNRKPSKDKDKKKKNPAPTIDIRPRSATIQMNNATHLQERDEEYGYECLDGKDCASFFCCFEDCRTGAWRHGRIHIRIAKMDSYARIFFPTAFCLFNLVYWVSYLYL
Chain of GABA A receptor alpha-3/beta-2/gamma-2 (P20236 whole entry): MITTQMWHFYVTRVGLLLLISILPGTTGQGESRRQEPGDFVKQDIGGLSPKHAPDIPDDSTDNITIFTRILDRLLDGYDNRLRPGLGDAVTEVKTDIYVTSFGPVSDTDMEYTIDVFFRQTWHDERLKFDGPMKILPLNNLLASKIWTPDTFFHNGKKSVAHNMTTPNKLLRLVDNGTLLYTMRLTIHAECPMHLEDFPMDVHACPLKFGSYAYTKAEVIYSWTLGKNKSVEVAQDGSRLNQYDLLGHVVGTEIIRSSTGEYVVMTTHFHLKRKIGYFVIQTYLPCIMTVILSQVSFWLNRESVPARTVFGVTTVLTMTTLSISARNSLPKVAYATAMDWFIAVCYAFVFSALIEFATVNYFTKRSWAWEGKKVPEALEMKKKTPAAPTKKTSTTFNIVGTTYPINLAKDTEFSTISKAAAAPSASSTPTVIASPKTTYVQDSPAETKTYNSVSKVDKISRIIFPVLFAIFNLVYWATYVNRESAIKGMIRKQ
Chain of GABA A receptor alpha-3/beta-2/gamma-2 (P63138 whole entry): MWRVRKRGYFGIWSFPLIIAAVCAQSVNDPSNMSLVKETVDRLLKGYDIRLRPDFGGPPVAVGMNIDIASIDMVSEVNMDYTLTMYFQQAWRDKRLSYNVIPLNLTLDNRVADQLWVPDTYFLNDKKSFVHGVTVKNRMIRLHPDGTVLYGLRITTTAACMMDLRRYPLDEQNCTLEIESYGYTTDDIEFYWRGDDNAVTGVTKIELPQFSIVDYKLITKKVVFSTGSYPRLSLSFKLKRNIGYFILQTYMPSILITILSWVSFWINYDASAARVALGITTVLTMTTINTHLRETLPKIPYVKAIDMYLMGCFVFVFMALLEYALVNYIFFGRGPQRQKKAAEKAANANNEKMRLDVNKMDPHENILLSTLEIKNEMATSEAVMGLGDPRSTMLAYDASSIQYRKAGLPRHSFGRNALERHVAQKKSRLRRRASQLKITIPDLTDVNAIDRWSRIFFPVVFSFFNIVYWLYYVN
T1 sequence (P18508 whole entry): as the sequence (P18508 whole entry) above
T1 sequence (P62813 whole entry): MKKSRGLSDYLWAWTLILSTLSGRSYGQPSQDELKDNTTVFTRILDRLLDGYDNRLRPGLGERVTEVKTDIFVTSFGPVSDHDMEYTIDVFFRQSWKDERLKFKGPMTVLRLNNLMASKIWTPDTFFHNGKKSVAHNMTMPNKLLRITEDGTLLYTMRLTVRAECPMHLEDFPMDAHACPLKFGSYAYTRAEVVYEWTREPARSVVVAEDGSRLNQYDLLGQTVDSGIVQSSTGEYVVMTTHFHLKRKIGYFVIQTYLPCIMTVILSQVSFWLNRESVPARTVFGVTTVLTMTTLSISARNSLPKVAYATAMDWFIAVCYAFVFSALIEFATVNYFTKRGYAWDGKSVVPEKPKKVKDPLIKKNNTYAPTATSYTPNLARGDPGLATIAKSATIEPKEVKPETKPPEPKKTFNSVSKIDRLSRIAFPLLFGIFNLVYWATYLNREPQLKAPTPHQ
T1 sequence (P63138 whole entry): as the sequence (P63138 whole entry) above

## [O-][n+]1nc2c(-c3ccsc3)cnn2c2cc(Cl)ccc21
[1]
  pKi: 7.92
[2]
  pKi: 7.74
[3]
  pKi: 8.39
[4]
  pKi: 7.48

## CCOC(=O)c1ncn2c1CN(C)C(=O)c1cc(F)ccc1-2 [FLUMAZENIL]
Mus musculus [5]
  No. of transfers: 11.8
Mus musculus [6]
  Activity: 5.3%
Mus musculus [7]
  No. of falls: 0.4
Mus musculus [8]
  Activity: 11.1%
Mus musculus [9]
  Activity: 90.36%
Mus musculus [10]
  No. of transfers: 15.2
Mus musculus [11]
  No. of falls: 0.33
Mus musculus [12]
  Activity: 119%

## O=C(OCc1cccs1)c1cnn2c1n[n+]([O-])c1ccc(Cl)cc12
Mus musculus [13]
  No. of transfers: 14.6
[14]
  pKi: 8.52
Mus musculus [15]
  Activity: 0%
Mus musculus [16]
  No. of falls: 0.1
Mus musculus [17]
  No. of transfers: 15.6
Mus musculus [18]
  Activity: 20%
[1]
  pKi: 7.59
[2]
  pKi: 8.07
[19]
  mortality: 40%
Mus musculus [20]
  Activity: 170.8%
Mus musculus [21]
  No. of transfers: 16.6
Mus musculus [22]
  Activity: 12.89%
Mus musculus [23]
  No. of falls: 0.15
[24]
  pKi: 8.17
Mus musculus [25]
  No. of falls: 0
Mus musculus [26]
  Activity: 157.1%
Mus musculus [27]
  No. of transfers: 20.5
Mus musculus [28]
  No. of falls: 0.1
Mus musculus [29]
  No. of falls: 0.1
Mus musculus [30]
  Activity: 0%
Mus musculus [31]
  Activity: 144.3%
Mus musculus [32]
  Activity: 20%
[4]
  pKi: 7.92
Mus musculus [33]
  No. of transfers: 21.1
Mus musculus [34]
  Activity: 155.1%
Mus musculus [35]
  Activity: 40%
Mus musculus [36]
  Activity: 15.38%
